Results from ChEMBL document CHEMBL1148762, “Lysosome and HER3 (ErbB3) selective anticancer agent kahalalide F: semisynthetic modifications and antifungal lead-exploration studies” (J Med Chem, 2007).
Values after ≈ are worked out from the molar mass of the structure shown.

Assays:
Candida albicans = assay: Antimicrobial activity against Candida albicans ATCC 90028; format: functional, organism-based
[1] = test system: Mycobacterium intracellulare; assay: Antimicrobial activity against Mycobacterium intracellular ATCC 23068; format: functional, organism-based
Aspergillus fumigatus = assay: Antimicrobial activity against Aspergillus fumigatus ATCC 90906; format: functional, organism-based
Cryptococcus neoformans = assay: Antimicrobial activity against Cryptococcus neoformans ATCC 90113; format: functional, organism-based
[2] = test system: Mycobacterium tuberculosis; assay: Antibacterial activity against Mycobacterium tuberculosis H37Rv at 16 ug/mL by micro plate alamar blue assay; format: functional
In short: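 M. tuberculosis H37Rv ATCC 27294 grown in BACTEC 12B medium; microplate Alamar blue assay (MABA). Primary screen at a single concentration of 16 µg/mL, read as percent inhibition.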

Fusarium proliferatum [3] = assay: Antimicrobial activity against Fusarium proliferatum at 0.3 uM after 48 hrs by microtiter assay; format: functional
In short: (§1)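 96-well microdilution broth assay with conidia (3 × 10^5 conidia/mL, harvested from 7-day PDA cultures and filtered) against F. oxysporum, F. proliferatum and F. solani at 0.3, 3 and 30 µM. Plates were held at 24 ± 1 °C under a 12 h photoperiod. Growth was read at 620 nm at 24, 48 and 72 h and reported as percent inhibition from mean absorbance with standard error.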

Fusarium oxysporum [4] = assay: Antimicrobial activity against Fusarium oxysporum at 0.3 uM after 48 hrs by microtiter assay; format: functional; in short: as §1
Fusarium proliferatum [5] = assay: Antimicrobial activity against Fusarium proliferatum at 30 uM after 72 hrs by microtiter assay; format: functional; in short: as §1
Fusarium oxysporum [6] = assay: Antimicrobial activity against Fusarium oxysporum at 3 uM after 48 hrs by microtiter assay; format: functional; in short: as §1
Fusarium solani [7] = assay: Antimicrobial activity against Fusarium solani at 30 uM after 72 hrs by microtiter assay; format: functional; in short: as §1
Fusarium proliferatum [8] = assay: Antimicrobial activity against Fusarium proliferatum at 30 uM after 48 hrs by microtiter assay; format: functional; in short: as §1
Fusarium proliferatum [9] = assay: Antimicrobial activity against Fusarium proliferatum at 0.3 uM after 72 hrs by microtiter assay; format: functional; in short: as §1
Fusarium solani [10] = assay: Antimicrobial activity against Fusarium solani at 3 uM after 48 hrs by microtiter assay; format: functional; in short: as §1
Fusarium oxysporum [11] = assay: Antimicrobial activity against Fusarium oxysporum at 30 uM after 48 hrs by microtiter assay; format: functional; in short: as §1
Fusarium proliferatum [12] = assay: Antimicrobial activity against Fusarium proliferatum at 3 uM after 48 hrs by microtiter assay; format: functional; in short: as §1
Fusarium oxysporum [13] = assay: Antimicrobial activity against Fusarium oxysporum at 3 uM after 72 hrs by microtiter assay; format: functional; in short: as §1
Fusarium proliferatum [14] = assay: Antimicrobial activity against Fusarium proliferatum at 3 uM after 72 hrs by microtiter assay; format: functional; in short: as §1
Fusarium solani [15] = assay: Antimicrobial activity against Fusarium solani at 0.3 uM after 72 hrs by microtiter assay; format: functional; in short: as §1
Fusarium solani [16] = assay: Antimicrobial activity against Fusarium solani at 3 uM after 72 hrs by microtiter assay; format: functional; in short: as §1
Fusarium solani [17] = assay: Antimicrobial activity against Fusarium solani at 30 uM after 48 hrs by microtiter assay; format: functional; in short: as §1
Fusarium solani [18] = assay: Antimicrobial activity against Fusarium solani at 0.3 uM after 48 hrs by microtiter assay; format: functional; in short: as §1
Fusarium oxysporum [19] = assay: Antimicrobial activity against Fusarium oxysporum at 0.3 uM after 72 hrs by microtiter assay; format: functional; in short: as §1
Fusarium oxysporum [20] = assay: Antimicrobial activity against Fusarium oxysporum at 30 uM after 72 hrs by microtiter assay; format: functional; in short: as §1
KM12 = assay: Cytotoxicity against human KM12 cells; format: functional
In short: (§2)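 NCI Developmental Therapeutics Program cell panel. GI50 is the concentration that reduces growth of treated cells to half that of untreated controls. TGI is the concentration that completely halts growth.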

DU-145 = assay: Cytotoxicity against human DU145 cells; format: functional; in short: as §2
HCC 2998 = assay: Cytotoxicity against human HCC2998 cells; format: functional; in short: as §2
HT-29 = assay: Cytotoxicity against human HT29 cells; format: functional; in short: as §2
NCI-H322M = assay: Cytotoxicity against human NCI-H322M cells; format: functional; in short: as §2
RPMI-8226 = assay: Cytotoxicity against human RPMI8226 cells; format: functional; in short: as §2
SNB-75 = assay: Cytotoxicity against human SNB75 cells; format: functional; in short: as §2
Hs-578T = assay: Cytotoxicity against human HS578T cells; format: functional; in short: as §2
UACC-257 = assay: Cytotoxicity against human UACC257 cells; format: functional; in short: as §2
COLO 205 = assay: Cytotoxicity against human COLO205 cells; format: functional; in short: as §2
PC-3 = assay: Cytotoxicity against human PC3 cells; format: functional; in short: as §2
A549 = assay: Cytotoxicity against human A549 cells; format: functional; in short: as §2
ACHN = assay: Cytotoxicity against human ACHN cells; format: functional; in short: as §2
SK-OV-3 = assay: Cytotoxicity against human SK-OV3 cells; format: functional; in short: as §2
HCT-15 = assay: Cytotoxicity against human HCT15 cells; format: functional; in short: as §2

C/C=C1\NC(=O)[C@H](Cc2ccccc2)NC(=O)[C@@H](C(C)C)NC(=O)[C@@H]([C@@H](C)CC)NC(=O)[C@H](NC(=O)[C@H](NC(=O)[C@H](CCCN(Cc2ccc(F)cc2)Cc2ccc(F)cc2)NC(=O)[C@H]2CCCN2C(=O)[C@H](NC(=O)[C@@H](NC(=O)[C@@H](NC(=O)[C@H](NC(=O)CCCC(C)C)C(C)C)[C@@H](C)O)C(C)C)C(C)C)[C@@H](C)CC)[C@@H](C)OC(=O)[C@H](C(C)C)NC1=O
IC50 (Candida albicans): > 11.8 µM
IC50 [1]: > 11.8 µM
IC50 (Aspergillus fumigatus): > 11.8 µM
IC50 (Cryptococcus neoformans): > 11.8 µM

C/C=C(\NC(=O)[C@H](Cc1ccccc1)NC(=O)[C@H](NC(=O)[C@H](NC(=O)[C@H](NC(=O)[C@H](NC(=O)[C@H](CCCN)NC(=O)[C@H]1CCCN1C(=O)[C@H](NC(=O)[C@@H](NC(=O)[C@@H](NC(=O)[C@H](NC(=O)CCCC(C)C)C(C)C)[C@@H](C)O)C(C)C)C(C)C)[C@@H](C)CC)[C@@H](C)O)[C@@H](C)CC)C(C)C)C(=O)N[C@H](C(=O)O)C(C)C [KAHALALIDE G]
inhibition at 16 µg/mL [2]: 29%
IC50 (Candida albicans): > 13.4 µM
IC50 [1]: > 13.4 µM
IC50 (Aspergillus fumigatus): > 13.4 µM
IC50 (Cryptococcus neoformans): > 13.4 µM

C/C=C1\NC(=O)[C@H](Cc2ccccc2)NC(=O)[C@@H](C(C)C)NC(=O)[C@@H]([C@@H](C)CC)NC(=O)[C@H](NC(=O)[C@H](NC(=O)[C@H](CCCN(CCCCCC)CCCCCC)NC(=O)[C@H]2CCCN2C(=O)[C@H](NC(=O)[C@@H](NC(=O)[C@@H](NC(=O)[C@H](NC(=O)CCCC(C)C)C(C)C)[C@@H](C)O)C(C)C)C(C)C)[C@@H](C)CC)[C@@H](C)OC(=O)[C@H](C(C)C)NC1=O
IC50 (Candida albicans): > 12.2 µM
IC50 [1]: > 20 µM
IC50 (Aspergillus fumigatus): > 12.2 µM
IC50 (Cryptococcus neoformans): 6.71 µM

C/C=C1\NC(=O)[C@H](Cc2ccccc2)NC(=O)[C@@H](C(C)C)NC(=O)[C@@H]([C@@H](C)CC)NC(=O)[C@H](NC(=O)[C@H](NC(=O)[C@H](CCCN)NC(=O)[C@H]2CCCN2C(=O)[C@H](NC(=O)[C@@H](NC(=O)[C@@H](NC(=O)[C@H](NC(=O)CCCC(C)C)C(C)C)C(C)=O)C(C)C)C(C)C)[C@@H](C)CC)[C@@H](C)OC(=O)[C@H](C(C)C)NC1=O
inhibition at 0.3 µM (Fusarium proliferatum [3]): 1.8%
inhibition at 0.3 µM (Fusarium oxysporum [4]): 1.8%
inhibition at 30 µM (Fusarium proliferatum [5]): 73.2%
inhibition at 3 µM (Fusarium oxysporum [6]): 1.8%
inhibition at 30 µM (Fusarium solani [7]): 85.5%
inhibition at 30 µM (Fusarium proliferatum [8]): 92.7%
inhibition at 0.3 µM (Fusarium proliferatum [9]): 0%
inhibition at 3 µM (Fusarium solani [10]): 0%
inhibition at 30 µM (Fusarium oxysporum [11]): 91.9%
inhibition at 3 µM (Fusarium proliferatum [12]): 5%
inhibition at 3 µM (Fusarium oxysporum [13]): 0%
inhibition at 3 µM (Fusarium proliferatum [14]): 0%
inhibition at 0.3 µM (Fusarium solani [15]): 0%
inhibition at 3 µM (Fusarium solani [16]): 0%
inhibition at 30 µM (Fusarium solani [17]): 90.6%
MFC (Candida albicans): > 20 µM
MIC (Candida albicans): > 20 µM
inhibition at 0.3 µM (Fusarium solani [18]): 0%
MBC [1]: > 20 µM
MIC [1]: > 20 µM
inhibition at 0.3 µM (Fusarium oxysporum [19]): 0%
MFC (Aspergillus fumigatus): > 20 µM
MIC (Aspergillus fumigatus): > 20 µM
inhibition at 30 µM (Fusarium oxysporum [20]): 82.2%
MFC (Cryptococcus neoformans): 20 µM (≈ 29.5 µg/mL)
MIC (Cryptococcus neoformans): 10 µM (≈ 14.8 µg/mL)

C/C=C1\NC(=O)[C@H](Cc2ccccc2)NC(=O)[C@@H](C(C)C)NC(=O)[C@@H]([C@@H](C)CC)NC(=O)[C@H](NC(=O)[C@H](NC(=O)[C@H](CCCNCc2ccc(F)cc2)NC(=O)[C@H]2CCCN2C(=O)[C@H](NC(=O)[C@@H](NC(=O)[C@@H](NC(=O)[C@H](NC(=O)CCCC(C)C)C(C)C)[C@@H](C)O)C(C)C)C(C)C)[C@@H](C)CC)[C@@H](C)OC(=O)[C@H](C(C)C)NC1=O
IC50 (Candida albicans): > 12.6 µM
IC50 [1]: > 20 µM
IC50 (Aspergillus fumigatus): > 12.6 µM
IC50 (Cryptococcus neoformans): 3.77 µM

C/C=C1\NC(=O)[C@H](Cc2ccccc2)NC(=O)[C@@H](C(C)C)NC(=O)[C@@H]([C@@H](C)CC)NC(=O)[C@H](NC(=O)[C@H](NC(=O)[C@H](CCCNCc2ccncc2)NC(=O)[C@H]2CCCN2C(=O)[C@H](NC(=O)[C@@H](NC(=O)[C@@H](NC(=O)[C@H](NC(=O)CCCC(C)C)C(C)C)[C@@H](C)O)C(C)C)C(C)C)[C@@H](C)CC)[C@@H](C)OC(=O)[C@H](C(C)C)NC1=O
inhibition at 0.3 µM (Fusarium proliferatum [3]): 0%
inhibition at 0.3 µM (Fusarium oxysporum [4]): 0%
inhibition at 30 µM (Fusarium proliferatum [5]): 95.3%
inhibition at 3 µM (Fusarium oxysporum [6]): 0%
inhibition at 16 µg/mL [2]: 24%
inhibition at 30 µM (Fusarium solani [7]): 97.5%
inhibition at 30 µM (Fusarium proliferatum [8]): 99.1%
inhibition at 0.3 µM (Fusarium proliferatum [9]): 0%
inhibition at 3 µM (Fusarium solani [10]): 0%
GI50 (KM12): 0.152 µM
GI50 (DU-145): 0.124 µM
TGI (DU-145): 0.266 µM
inhibition at 30 µM (Fusarium oxysporum [11]): 98.2%
GI50 (HCC 2998): 0.236 µM
TGI (HCC 2998): 0.732 µM
inhibition at 3 µM (Fusarium proliferatum [12]): 0%
inhibition at 3 µM (Fusarium oxysporum [13]): 0%
GI50 (HT-29): 0.279 µM
inhibition at 3 µM (Fusarium proliferatum [14]): 0%
GI50 (NCI-H322M): 0.131 µM
TGI (NCI-H322M): 0.238 µM
inhibition at 0.3 µM (Fusarium solani [15]): 0%
GI50 (RPMI-8226): 0.638 µM
TGI (RPMI-8226): 1.89 µM
GI50 (SNB-75): 1.29 µM
TGI (SNB-75): 2.61 µM
GI50 (Hs-578T): 0.162 µM
TGI (Hs-578T): 0.444 µM
inhibition at 3 µM (Fusarium solani [16]): 0%
GI50 (UACC-257): 1.31 µM
TGI (UACC-257): 2.43 µM
inhibition at 30 µM (Fusarium solani [17]): 99.2%
MFC (Candida albicans): > 20 µM
MIC (Candida albicans): > 20 µM
inhibition at 0.3 µM (Fusarium solani [18]): 0%
GI50 (COLO 205): 0.618 µM
MBC [1]: > 20 µM
MIC [1]: > 20 µM
inhibition at 0.3 µM (Fusarium oxysporum [19]): 0%
GI50 (PC-3): 0.267 µM
TGI (PC-3): 0.973 µM
GI50 (A549): 0.189 µM
TGI (A549): 0.425 µM
GI50 (ACHN): 1.28 µM
TGI (ACHN): 2.32 µM
MFC (Aspergillus fumigatus): 20 µM (≈ 31.4 µg/mL)
MIC (Aspergillus fumigatus): 10 µM (≈ 15.7 µg/mL)
inhibition at 30 µM (Fusarium oxysporum [20]): 91.2%
GI50 (SK-OV-3): 0.374 µM
TGI (SK-OV-3): 1.36 µM
GI50 (HCT-15): 0.492 µM
TGI (HCT-15): 1.56 µM
MFC (Cryptococcus neoformans): 5 µM (≈ 7.85 µg/mL)
MIC (Cryptococcus neoformans): 5 µM (≈ 7.85 µg/mL)
